Experiment [1] deals with T1, Adrenergic receptor alpha-1 (Homo sapiens) (UniProt P35348+P25100+P35368). The experiment can be described thus: alpha-1-adrenergic activity by measuring their potency in rabbit ear artery based on noradrenaline. In kind it is functional, tissue-based. The conditions noted are these: Oryctolagus cuniculus, target entry is the homologue from another species. In a few lines:
(§1)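 Isolated rabbit ear artery segment, circular smooth muscle tension measured isometrically; cocaine blocks neuronal uptake, rauwolscine blocks α2-receptors. Cumulative noradrenaline curve (10^-10–10^-5 M) sets the maximum, then after washout a cumulative curve for the test drug. pD2 = −log molar concentration giving 50% of NA maximum; efficacy = drug maximum relative to NA. n = 3-5.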

For experiment [2], the target named is T1, Adrenergic receptor alpha-1 (Homo sapiens). The experiment can be described thus: alpha-1-adrenergic activity by measuring their efficacy in rabbit ear artery based on noradrenaline. In kind it is functional, tissue-based. The following applies: Oryctolagus cuniculus, target entry is the homologue from another species. The gist of the method: as §1
The species entered for experiment [3] is Rattus norvegicus. Nature of the experiment: Change in blood pressure was reported in pithed rat. In kind it is functional. In a few lines: (§2)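 Pithed rats with jugular vein catheter for iv dosing and carotid catheter for arterial pressure, about 15 min equilibration. Single increasing iv doses are given and the rise in diastolic pressure is read to build a dose-response curve. pD2 is taken from that curve; efficacy is relative to noradrenaline. n = 3.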

Experiment [4] is filed under the species Rattus norvegicus. Nature of the experiment: Alpha-1/Alpha-2-agonistic activity by measuring their potency in pithed rat based on noradrenaline. Format: functional. In a few lines:
as §2

Experiment [5] is filed under the species Rattus norvegicus. The experiment can be described thus: Alpha-1/Alpha-2-agonistic activity by measuring their efficacy in pithed rat based on noradrenaline. Format: functional. The gist of the method: as §2
The target of experiment [6] is T1, Adrenergic receptor alpha-1 (Homo sapiens). Nature of the experiment: Alpha-1-adrenergic activity as efficacy in rabbit ear artery relative to noradrenaline. In kind it is functional, tissue-based. The conditions noted are these: Oryctolagus cuniculus, target entry is the homologue from another species. In a few lines:
as §1

The species entered for experiment [7] is Rattus norvegicus. Nature of the experiment: alpha-1/alpha-2-agonistic activity by measuring their potency in pithed rat based on noradrenaline. In kind it is functional. In a few lines: as §2
The species named for experiment [8] is Rattus norvegicus. Nature of the experiment: Alpha-1/alpha-2-agonistic activity by measuring their efficacy in pithed rat based on noradrenaline. Format: functional. In a few lines:
as §2

Experiment [9] addresses T1, Adrenergic receptor alpha-1 (Homo sapiens). The experiment can be described thus: Alpha-1-adrenergic activity as potency in rabbit ear artery compared to noradrenaline. The following applies: Oryctolagus cuniculus, target entry is the homologue from another species. In kind it is functional, tissue-based. The gist of the method:
as §1

The species named for experiment [10] is Rattus norvegicus. The experiment can be described thus: Alpha-1/alpha-2-agonistic activity by measuring their potency in pithed rat based on noradrenaline. In kind it is functional. The gist of the method:
as §2

The species entered for experiment [11] is Rattus norvegicus. Nature of the experiment: alpha-1/alpha-2-agonistic activity by measuring their efficacy in pithed rat based on noradrenaline. In kind it is functional. The gist of the method:
as §2

In experiment [12] the target is T1, Adrenergic receptor alpha-1 (Homo sapiens). The conditions noted are these: Oryctolagus cuniculus; Artery.
Experiment [13] shares this target. The conditions noted are these: Oryctolagus cuniculus; Artery. This is another data set of the same source.

With `COc1ccc(SC)c2c1C[C@H]1[C@@H](C2)OCCN1C` (stereo in doubt; 14) [listing 1 of 2 here], the pD2 in experiment [1] stood at 7.5. Further, the E in experiment [2] was found to be 110.

For `COc1ccc(SC)c2c1CC1C(CCCN1C)C2` (stereo in doubt; trans), the “Increase in blood pressure (P/R)” value in the experiment listed under Rattus norvegicus [3] was -79%. Besides, the pD2 in the experiment listed under Rattus norvegicus [4] came to 6.92. Further, the E in the experiment listed under Rattus norvegicus [5] is listed as 72.

On to `COc1ccc([N+](=O)[O-])c2c1CC1C(C2)OCCN1C` (centres undefined), for which the “Increase in blood pressure (P/R)” value in the experiment listed under Rattus norvegicus [3] is reported as -22%. The values for the E (in [6]; in the experiment listed under Rattus norvegicus [8]) were 85 and 17, respectively. The values for the pD2 (in the experiment filed under Rattus norvegicus [7]; in experiment [1]) were 6 and 5.45, respectively.

Regarding `COc1ccc(SC)c2c1CC1C(CCCN1C)C2` (stereo in doubt; cis) [listing 1 of 2 here], in [9], the pD2 was < 4.

Consider `CCCN1CCOC2Cc3c(SC)ccc(OC)c3CC21` (centres undefined), for which the “Increase in blood pressure (P/R)” value in the experiment listed under Rattus norvegicus [3] is on record as -76%. In addition, the values for the pD2 (in the experiment filed under Rattus norvegicus [4]; in experiment [9]) were 6.18 and 6.78, respectively. For the same compound, the E in experiment [6] came out at 98; in the experiment filed under Rattus norvegicus [5] it was 38.

In [6], `COc1ccc(SC)c2c1CC1C(CCCN1C)C2` (stereo in doubt; 33) [listing 1 of 2 here] gave an E of 109. This compound registered a pD2 in [9] of 8.4.

Consider `CCSc1ccc(OC)c2c1CC1CCCN(C)C1C2` (stereo in doubt) [listing 1 of 2 here], for which, in the experiment filed under Rattus norvegicus [3], the “Increase in blood pressure (P/R)” value is -25%. Further, the pD2 in the experiment filed under Rattus norvegicus [4] worked out at 6.12. The same compound came in with an E in the experiment filed under Rattus norvegicus [5] of 18.

On to `CCSc1ccc(OC)c2c1CC1CCCN(C)C1C2` (stereo in doubt) [listing 2 of 2 here], for which the pD2 in experiment [9] is < 4.

For the compound `CCSc1ccc(OC)c2c1CC1CCCN(C)C1C2` (stereo in doubt; 31) [listing 1 of 2 here], the “Increase in blood pressure (P/R)” value in the experiment listed under Rattus norvegicus [3] is -93%. Further, the pD2 in the experiment listed under Rattus norvegicus [4] is 6.68. In addition, the E in the experiment listed under Rattus norvegicus [5] turned out to be 80.

`COc1ccc(Cl)c2c1CC1C(C2)OCCN1C` (centres undefined): in the experiment filed under Rattus norvegicus [3], the “Increase in blood pressure (P/R)” value is reported as -5%. For the same compound, the E is 89 in experiment [6] and 40 in the experiment listed under Rattus norvegicus [5]. Besides, the pD2 stood at 5.97 in experiment [9] and 5.89 in the experiment listed under Rattus norvegicus [10].

With `COc1ccc(SC)c2c1CC1C(CCCN1C)C2` (stereo in doubt; cis) [listing 2 of 2 here], in the experiment listed under Rattus norvegicus [4], the pD2 is reported as <4.

On to `CCSc1ccc(OC)c2c1CC1OCCN(C)C1C2` (centres undefined), for which, in the experiment filed under Rattus norvegicus [3], the “Increase in blood pressure (P/R)” value is -80%. Also, the figures for the E (in experiment [6]; in the experiment filed under Rattus norvegicus [8]) were 95 and 86, respectively. The pD2 in the experiment listed under Rattus norvegicus [7] worked out at 6.48; in [1] it was 8.2.

Regarding `COc1ccc(SC)c2c1C[C@H]1[C@@H](C2)OCCN1C` (stereo in doubt; 15) [listing 1 of 2 here], the “Increase in blood pressure (P/R)” value in the experiment filed under Rattus norvegicus [3] was -40%. In the experiment filed under Rattus norvegicus [4], this compound displayed a pD2 of 6.19. For the same compound, the E in the experiment listed under Rattus norvegicus [5] was found to be 23.

`CCSc1ccc(OC)c2c1CC1CCCN(C)C1C2` (stereo in doubt; 31) [listing 2 of 2 here] displayed an E in [6] of 97. This compound came in with a pD2 in [9] of 6.46.

Turning to `COc1ccc(SC)c2c1CC1C(CCCN1C)C2` (stereo in doubt; 33) [listing 2 of 2 here], in the experiment listed under Rattus norvegicus [3], the “Increase in blood pressure (P/R)” value is recorded as -87%. In the experiment filed under Rattus norvegicus [4], this compound came in with a pD2 of 7.36. Besides, the E in the experiment listed under Rattus norvegicus [5] came out at 85.

For the compound `COc1ccc(SC)c2c1C[C@H]1[C@@H](C2)OCCN1C` (stereo in doubt; 14) [listing 2 of 2 here], the “Increase in blood pressure (P/R)” value in the experiment filed under Rattus norvegicus [3] is reported as -79%. Also, the pD2 in the experiment filed under Rattus norvegicus [7] is reported as 6.74. In the experiment listed under Rattus norvegicus [11], this compound came in with an E of 76.

On to `COc1ccc(SC)c2c1C[C@@H](N)CC2`, for which the “Increase in blood pressure (P/R)” value in the experiment listed under Rattus norvegicus [3] is listed as -94%. The pD2 in the experiment filed under Rattus norvegicus [4] amounted to 7.92; in experiment [9], 7.48. Besides, the E in experiment [6] worked out at 98; in the experiment filed under Rattus norvegicus [5], 73.

Regarding `CCN1CC(C)OC2Cc3c(SC)ccc(OC)c3CC21` (centres undefined), the “Increase in blood pressure (P/R)” value in the experiment listed under Rattus norvegicus [3] is on record as -34%. For the same compound, the pD2 is 6.45 in the experiment listed under Rattus norvegicus [4] and 6.47 in experiment [9]. Also, the E in experiment [6] is 93; in the experiment filed under Rattus norvegicus [5], 29.

With `CCC1CN(C)C2Cc3c(OC)ccc(SC)c3CC2O1` (centres undefined), the “Increase in blood pressure (P/R)” value in the experiment listed under Rattus norvegicus [3] is 0%. Moreover, the pD2 stood at 6.1 in the experiment filed under Rattus norvegicus [4] and 5.35 in experiment [9]. Further, the E in experiment [6] was 42; in the experiment listed under Rattus norvegicus [5] it was 20.

As to `NC[C@H](O)c1ccc(O)c(O)c1`, the E in experiment [12] came out at 100. The PD2 in experiment [13] worked out at 7.7.

As for `COc1ccc(SC)c2c1CC1C(C2)OC(C)CN1C` (centres undefined), the E in experiment [6] worked out at 67. The pD2 is <4 in the experiment filed under Rattus norvegicus [7] and 5.83 in [1].

Regarding `CCN1CCOC2Cc3c(SC)ccc(OC)c3CC21` (centres undefined), the “Increase in blood pressure (P/R)” value in the experiment filed under Rattus norvegicus [3] is -84%. Moreover, the pD2 in the experiment listed under Rattus norvegicus [4] came out at 6.84; in experiment [9], 7.42. Moreover, the results for the E (in experiment [6]; in the experiment listed under Rattus norvegicus [5]) were 98 and 79, respectively.

In turn, `COc1ccc(SC)c2c1C[C@H]1[C@@H](C2)OCCN1C` (stereo in doubt; 15) [listing 2 of 2 here] came in with an E in experiment [6] of 100. The pD2 in experiment [9] is 5.4.

(Values after ChEMBL document CHEMBL1126149, “Centrally acting alpha 1-adrenoceptor agonists based on hexahydronaphth[2,3-b]-1,4-oxazines and octahydrobenzo[g]quinolines” (1992).)
